Blank lines part the entries; values can stand above or below the compound they belong to.
Legend:
[1] = Plasma pharmacokinetics of gemcitabine; assay type: in vivo, human; settings: for effect of multiple doses of lonafarnib on the pharmacokinetics of gemcitabine: Day 15 versus Day 1; for Tmax / AUC / Cmax: human, plasma, intravenous; for Cmax: Gemcitabine Cmax
farnesyl transferase = farnesyl transferase (Homo sapiens, UniProt P49354+P49356); experiment: Prelamin A accumulation in buccal mucosal cells; assay type: in vivo; settings: buccal mucosal swabs, cycle 1 day 15 versus day 1; 10 of 17 samples
[2] = Multiple-dose plasma pharmacokinetics of lonafarnib; assay type: in vivo, human; settings: for AUC / Cmax / Tmax / half-life: human, plasma, oral; for AUC: Lonafarnib AUC (τ), 12 hour dosing interval; for Cmax: Lonafarnib Cmax; for Tmax: Lonafarnib Tmax (median); for half-life: Lonafarnib T½
Outline: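 Patients with advanced cancer took oral drug twice daily with food continuously, plus 30 min IV gemcitabine on days 1, 8, 15 of 28-day cycles. The evening dose was withheld on […]. Plasma was sampled on day 15 of cycles 1 and 2, pre-dose and to 24 h. LC-MS/MS had LLOQ 5.00 ng/mL.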

[3] = lonafarnib 100 mg BID+gemcitabine 750 mg/m2, cycle 1 day 15, n=4
[4] = lonafarnib 100 mg BID+gemcitabine 750 mg/m2, cycle 2 day 15, n=3
[5] = lonafarnib 100 mg BID+gemcitabine 1000 mg/m2, cycle 1 day 15, n=3
[6] = lonafarnib 200 mg BID+gemcitabine 600 mg/m2, cycle 2 day 15, n=4

- effect of multiple doses of lonafarnib on the pharmacokinetics of gemcitabine [1]: no apparent effect
- effect of multiple doses of lonafarnib on the pharmacokinetics of gemcitabine ([1]; listed as lonafarnib): no important effect
- samples showing prelamin A accumulation after treatment (farnesyl transferase): 59%
- AUC [2, 3]: 6000 ng·h/mL
- AUC [2, 4]: 6030 ng·h/mL
- AUC [2, 5]: 8200 ng·h/mL
- AUC [2, 6]: 14500 ng·h/mL
- Cmax [2, 3]: 717 ng/mL
- Cmax [2, 4]: 757 ng/mL
- Cmax [2, 5]: 1010 ng/mL
- Cmax [2, 6]: 1880 ng/mL
- Tmax [2, 3]: 5 h
- Tmax [2, 4]: 4 h
- Tmax [2, 5]: 4 h
- Tmax [2, 6]: 5 h
- half-life [2, 3]: 5.21 h
- half-life [2, 4]: 3.5 h
- half-life [2, 5]: 3.8 h
- half-life [2, 6]: 4.78 h
- 90% confidence interval for the AUC(τ) point estimate, Cycle 2 Day 15 to Cycle 1 Day 15 ([2]; log-transformed data): 76.2–145%
- AUC(τ) point estimate, Cycle 2 Day 15 compared to Cycle 1 Day 15 ([2]; log-transformed data): 105%
- mean total body clearance (CL/F), range over dose levels ([2]; twice daily multiple doses with weekly gemcitabine): 163 to 594 mL/min
Structure (SMILES): NC(=O)N1CCC(CC(=O)N2CCC([C@H]3c4ncc(Br)cc4CCc4cc(Cl)cc(Br)c43)CC2)CC1 [Lonafarnib]

- Tmax ([1]; 600 mg/m2, Gemcitabine Tmax (median), lonafarnib 200 mg BID+gemcitabine 600 mg/m2, cycle 1 Day 1 (gemcitabine alone), n=6): 0.38 h
- AUC ([1]; 750 mg/m2, Gemcitabine AUC (τ), lonafarnib 100 mg BID+gemcitabine 750 mg/m2, cycle 1 Day 1 (gemcitabine alone), n=4): 5380 ng·h/mL
- Tmax ([1]; 750 mg/m2, Gemcitabine Tmax (median), lonafarnib 100 mg BID+gemcitabine 750 mg/m2, cycle 1 Day 1 (gemcitabine alone), n=4): 0.5 h
- Tmax ([1]; 750 mg/m2, Gemcitabine Tmax (median), lonafarnib 150 mg BID+gemcitabine 750 mg/m2, cycle 1 Day 1 (gemcitabine alone), n=2): 0.25 h
- Tmax ([1]; 1000 mg/m2, Gemcitabine Tmax (median), lonafarnib 100 mg BID+gemcitabine 1000 mg/m2, cycle 1 Day 1 (gemcitabine alone), n=2): 0.38 h
- AUC ([1]; Gemcitabine AUC (τ), lonafarnib 100 mg BID+gemcitabine 750 mg/m2, cycle 1 Day 15 (with lonafarnib), n=4): 7890 ng·h/mL
- AUC ([1]; Gemcitabine AUC (τ), lonafarnib 100 mg BID+gemcitabine 1000 mg/m2, cycle 1 Day 15 (with lonafarnib), n=3): 5060 ng·h/mL
- AUC ([1]; Gemcitabine AUC (τ), lonafarnib 200 mg BID+gemcitabine 600 mg/m2, cycle 1 Day 15 (with lonafarnib), n=7): 4970 ng·h/mL
- Cmax ([1]; lonafarnib 100 mg BID+gemcitabine 750 mg/m2, cycle 1 Day 15 (with lonafarnib), n=4): 15000 ng/mL
- Cmax ([1]; lonafarnib 100 mg BID+gemcitabine 1000 mg/m2, cycle 1 Day 15 (with lonafarnib), n=3): 9800 ng/mL
- Cmax ([1]; lonafarnib 200 mg BID+gemcitabine 600 mg/m2, cycle 1 Day 15 (with lonafarnib), n=7): 11200 ng/mL
- Tmax ([1]; Gemcitabine Tmax (median), lonafarnib 100 mg BID+gemcitabine 750 mg/m2, cycle 1 Day 15 (with lonafarnib), n=4): 0.5 h
- Tmax ([1]; Gemcitabine Tmax (median), lonafarnib 100 mg BID+gemcitabine 1000 mg/m2, cycle 1 Day 15 (with lonafarnib), n=3): 0.25 h
- Tmax ([1]; Gemcitabine Tmax (median), lonafarnib 200 mg BID+gemcitabine 600 mg/m2, cycle 1 Day 15 (with lonafarnib), n=7): 0.25 h
Structure (SMILES): Nc1ccn([C@@H]2O[C@H](CO)[C@@H](O)C2(F)F)c(=O)n1 [Gemcitabine]

Reference: publication PMC4101887 (Cancer investigation, 2011)
